{"data": "Measurements pooled from the literature", "target": "Tyrosine-protein kinase SYK (SYK, Homo sapiens, UniProt P43405)", "note": "Compare with care: the assays were run in different laboratories."}
{"Compound": "Cc1cnc(Nc2ccc(C(=O)N3CCC(N4CCCC4)CC3)cc2)nc1-c1cc2ccccc2s1", "observed": "binding", "technique": "competition with immobilised ligand", "tested at": "1 µM", "remaining binding [%]": 7.7}
{"Compound": "CN(c1nccc(-c2cnn3ncccc23)n1)C1CC1", "observed": "binding", "tested at": "1 µM", "remaining binding [%]": 100}
{"Compound": "O=C(c1ccc(Nc2nccc(-c3cc4ccccc4s3)n2)cc1)N1CCC(N2CCCC2)CC1", "observed": "binding", "technique": "competition with immobilised ligand", "tested at": "1 µM", "remaining binding [%]": 31}
{"Compound": "CSc1cccnc1N1CCN(Cc2nc3ccccc3[nH]2)CC1", "observed": "cell-free assay", "technique": "competition with immobilised ligand", "tested at": "1 µM", "remaining binding [%]": 100}
{"Compound": "N[C@H]1CCN(c2nccc(-c3cnn4ncccc34)n2)C1", "observed": "binding", "tested at": "1 µM", "remaining binding [%]": 81}
{"Compound": "CCc1ccccc1C(=O)Nc1n[nH]c2c(C)c(F)c(C3C(C#N)=C(C)N(C)C(C)=C3C#N)cc12", "observed": "cell-free assay", "technique": "competition with immobilised ligand", "tested at": "1 µM", "remaining binding [%]": 100}
{"Compound": "O=C(c1ccc(Nc2ncc(Cl)c(-c3ccc(Cl)s3)n2)cc1)N1CCC(N2CCCC2)CC1", "observed": "binding", "technique": "competition with immobilised ligand", "tested at": "1 µM", "remaining binding [%]": 43}
{"Compound": "CN(C)c1ncc(F)c(-c2cnn3ncccc23)n1", "observed": "binding", "tested at": "1 µM", "remaining binding [%]": 76}
{"Compound": "COc1cnc(Nc2cccc(S(N)(=O)=O)c2)nc1N1CCN(c2ccccc2)C(=O)C1", "observed": "binding", "technique": "competition with immobilised ligand", "tested at": "1 µM", "remaining binding [%]": 100}
{"Compound": "C[C@@H]1CCN(c2nccc(-c3cnn4ncccc34)n2)C1", "observed": "binding", "tested at": "1 µM", "remaining binding [%]": 84}
{"Compound": "Nc1ncc2c(n1)-c1c([nH]c3ccc(C#CC4CC4)cc13)CCCC2", "observed": "binding", "technique": "competition with immobilised ligand", "tested at": "1 µM", "remaining binding [%]": 100}
{"Compound": "O=C(NCC1CCOCC1)c1n[nH]cc1NC(=O)c1c(F)cccc1F", "observed": "binding", "technique": "competition with immobilised ligand", "tested at": "1 µM", "remaining binding [%]": 100}
{"Compound": "C[C@@H]1CN(c2cc(-c3n[nH]c4ccc(OC5(C)CC5)cc34)ncn2)C[C@H](C)O1", "observed": "cell-free assay", "technique": "competition with immobilised ligand", "tested at": "0.1 µM", "remaining binding [%]": 96}
{"Compound": "COc1cnc(Nc2cccc(S(N)(=O)=O)c2)nc1N1CCN(c2ccccc2)CC1", "observed": "binding", "technique": "competition with immobilised ligand", "tested at": "1 µM", "remaining binding [%]": 86}
{"Compound": "Cc1cc(NC(=O)c2cccc(S(F)(F)(F)(F)F)c2)cc(-n2ccn3nc(-c4cccnc4)cc23)c1", "observed": "cell-free assay", "technique": "competition with immobilised ligand", "tested at": "1 µM", "remaining binding [%]": 95.5}
{"Compound": "c1cnn2ncc(-c3ccnc(N4CCC45COC5)n3)c2c1", "observed": "binding", "tested at": "1 µM", "remaining binding [%]": 99}
{"Compound": "Cc1cc(-n2nc(Cc3cc(F)cc(C(F)(F)F)c3)nc2C)ccc1C(N)=O", "observed": "cell-free assay", "technique": "competition with immobilised ligand", "tested at": "1 µM", "remaining binding [%]": 87}
{"Compound": "COc1ncc2cc3ccccc3nc2c1C#N", "observed": "cell-free assay", "technique": "competition with immobilised ligand", "tested at": "5 µM", "remaining binding [%]": 98}
{"Compound": "CN(C)c1nccc(-c2cnc3ncccn23)n1", "observed": "binding", "tested at": "1 µM", "remaining binding [%]": 78}
{"Compound": "O=C(Nc1cccnn1)N1CCC(=Cc2cccc(Oc3ccc(C(F)(F)F)cn3)c2)CC1", "observed": "cell-free assay", "technique": "competition with immobilised ligand", "tested at": "1 µM", "remaining binding [%]": 100}
